Here are results for 11 compounds from ChEMBL document CHEMBL4422687, “Highly potent and selective aryl-1,2,3-triazolyl benzylpiperidine inhibitors toward butyrylcholinesterase in Alzheimer's disease” (Bioorg Med Chem, 2019).

For data set [1], the target named is T1, Cholinesterase (Homo sapiens, UniProt P06276). As to the kind of experiment: Inhibition of recombinant human BuChE using butyrylthiocholine iodide as substrate preincubated for 5 mins followed by substrate addition and measured for 5 mins by Ellman's method. (In Ellman's method for cholinesterases, released thiocholine reacts with DTNB.)
For data set [2], the target named is Acetylcholinesterase (Homo sapiens, UniProt P22303). As to the kind of experiment: Inhibition of recombinant human AChE using acetylthiocholine iodide as substrate preincubated for 5 mins followed by substrate addition and measured for 5 mins by Ellman's method.
Data set [3] deals with T1, Cholinesterase. In words: Mixed-type inhibition of recombinant human BuChE using varying levels of butyrylthiocholine iodide as substrate by Lineweaver-burk plot analysis.
The species entered for data set [4] is Homo sapiens. In words: Selectivity ratio of IC50 for recombinant human AChE to IC50 for recombinant human BuChE.
Data set [5] deals with T1, Cholinesterase. In words: Potency index, ratio of donepezil IC50 to test compound IC50 for recombinant human BuChE.
For data set [6], the system named is SH-SY5Y. As to the kind of experiment: Cytotoxicity against human SH-SY5Y cells assessed as reduction in cell viability at BuChE IC50 after 24 hrs by XTT assay. It counts as cell-based. The method, boiled down: (§1)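 SH-SY5Y human neuroblastoma cells were treated with seven concentrations of each compound. Viability was read by XTT colorimetric assay after a 24 h or 120 h recovery period.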
(In general: Tetrazolium dyes change colour on reduction, which living cells bring about.)

Data set [7] has as its system SH-SY5Y. As to the kind of experiment: Cytotoxicity against human SH-SY5Y cells assessed as reduction in cell viability at 39.6 nM after 24 hrs by XTT assay. In kind it is cell-based. Conditions: 0.0396 µM.
Data set [8] concerns SH-SY5Y. In words: Cytotoxicity against human SH-SY5Y cells assessed as reduction in cell viability at BuChE IC50 after 120 hrs by XTT assay. In kind it is cell-based. The method, boiled down:
as §1

Data set [9] deals with SH-SY5Y. In words: Cytotoxicity against human SH-SY5Y cells assessed as reduction in cell viability at 40 uM after 24 hrs by XTT assay. It counts as cell-based.
Data set [10] concerns SH-SY5Y. As to the kind of experiment: Cytotoxicity against human SH-SY5Y cells assessed as reduction in cell viability at 80 uM after 24 hrs by XTT assay. In kind it is cell-based.
The subject of data set [11] is SH-SY5Y. In words: Cytotoxicity against human SH-SY5Y cells assessed as reduction in cell viability at 2.5 uM after 24 hrs by XTT assay. In kind it is cell-based.

The source made the active and inactive calls. The rule behind the calls is not given here.

A word on the IC50: it is the concentration that gives 50% inhibition.

Chain of Acetylcholinesterase (P22303 whole entry): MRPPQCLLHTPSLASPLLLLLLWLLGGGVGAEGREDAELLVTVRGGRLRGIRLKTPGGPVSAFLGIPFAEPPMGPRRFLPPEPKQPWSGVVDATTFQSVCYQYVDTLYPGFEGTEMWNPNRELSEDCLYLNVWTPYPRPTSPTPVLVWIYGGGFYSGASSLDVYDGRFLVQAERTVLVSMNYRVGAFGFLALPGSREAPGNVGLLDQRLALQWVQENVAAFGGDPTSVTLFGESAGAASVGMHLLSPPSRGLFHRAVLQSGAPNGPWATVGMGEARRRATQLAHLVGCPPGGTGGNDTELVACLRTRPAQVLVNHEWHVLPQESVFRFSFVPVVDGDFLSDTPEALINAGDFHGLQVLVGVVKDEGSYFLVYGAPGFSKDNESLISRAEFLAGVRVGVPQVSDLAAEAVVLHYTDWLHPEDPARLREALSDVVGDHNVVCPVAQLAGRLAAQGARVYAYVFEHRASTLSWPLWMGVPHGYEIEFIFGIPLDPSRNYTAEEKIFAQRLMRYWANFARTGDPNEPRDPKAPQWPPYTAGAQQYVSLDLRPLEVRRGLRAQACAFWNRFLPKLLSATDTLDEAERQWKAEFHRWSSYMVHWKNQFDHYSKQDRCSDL
T1 sequence (P06276 whole entry): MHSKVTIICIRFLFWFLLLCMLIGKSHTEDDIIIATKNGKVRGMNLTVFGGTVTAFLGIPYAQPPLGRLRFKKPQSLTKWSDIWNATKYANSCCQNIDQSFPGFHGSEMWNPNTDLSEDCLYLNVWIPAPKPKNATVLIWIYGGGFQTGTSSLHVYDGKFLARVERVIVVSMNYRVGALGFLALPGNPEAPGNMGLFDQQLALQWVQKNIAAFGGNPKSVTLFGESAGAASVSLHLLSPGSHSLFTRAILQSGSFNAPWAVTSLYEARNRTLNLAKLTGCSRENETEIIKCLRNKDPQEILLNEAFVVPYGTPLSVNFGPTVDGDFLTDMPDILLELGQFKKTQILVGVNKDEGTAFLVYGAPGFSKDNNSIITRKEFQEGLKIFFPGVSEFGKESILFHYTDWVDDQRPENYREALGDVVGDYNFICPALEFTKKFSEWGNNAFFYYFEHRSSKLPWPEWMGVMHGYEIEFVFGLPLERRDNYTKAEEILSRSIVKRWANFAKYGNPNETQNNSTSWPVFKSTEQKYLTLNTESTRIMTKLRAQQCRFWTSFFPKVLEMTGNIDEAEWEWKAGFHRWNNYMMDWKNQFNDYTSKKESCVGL

Consider `CCOc1ccc2[nH]c(SCc3cn(CC4CCN(Cc5ccccc5)CC4)nn3)nc2c1`, for which the IC50 in data set [1] came out at 1.91 µM; in data set [2], 6.9 µM.

For the compound `COc1cc2c(cc1OC)C(=O)C(Cc1cn(CC3CCN(Cc4ccccc4)CC3)nn1)C2` (stereo not drawn), the IC50 in [1] is over 10 µM; in data set [2], 4.92 µM.

`O=C(Cc1c[nH]c2ccccc12)NCc1cn(CC2CCN(Cc3ccccc3)CC2)nn1`: the IC50 in data set [1] was 5.3 µM; in data set [2] it was over 10 µM.

As to `CC(=O)N[C@@H](Cn1cc(-c2ccccc2)nn1)C(=O)NCC1CCN(Cc2ccccc2)CC1`, the inhibition entry in [3] was “Active”. The Ratio IC50 is over 58000 in [4] and 53000 in data set [5]. The IC50 in [1] is 0.00017 µM; in data set [2], over 10 µM. In addition, the Activity result in data set [6] was “Non-Toxic”.

`N[C@@H](Cn1cc(-c2ccccc2)nn1)C(=O)NCC1CCN(Cc2ccccc2)CC1`: the inhibition entry in data set [3] is “Active”. The Activity result in data set [7] was “Toxic”; in data set [8] it was “Non-Toxic”; in data set [6], “Non-Toxic”. The IC50 is 0.0099 µM in data set [1] and over 10 µM in data set [2].

Regarding `O=C1c2ccccc2C(=O)N1Cc1cn(CC2CCN(Cc3ccccc3)CC2)nn1`, the IC50 is over 10 µM in data set [1] and 4.9 µM in [2].

As for `N[C@@H](CCCCn1cc(-c2ccccc2)nn1)C(=O)NCC1CCN(Cc2ccccc2)CC1`, the Activity entry is recorded as “Non-Toxic” in data set [8], “Non-Toxic” in data set [6] and “Toxic” in data set [9]. For the same compound, the IC50 is 0.97 µM in data set [1] and over 10 µM in [2].

On to `COc1cc2ncnc(NCc3cn(CC4CCN(Cc5ccccc5)CC4)nn3)c2cc1OC`, for which the half-inhibitory concentration (IC50) in [1] is over 10 µM; in data set [2], 3.94 µM.

For the compound `CC(=O)N[C@@H](CCCCn1cc(-c2ccccc2)nn1)C(=O)NCC1CCN(Cc2ccccc2)CC1`, the Activity entry is listed as “Toxic” in [10], “Non-Toxic” in data set [8], “Toxic” in data set [11] and “Non-Toxic” in data set [6]. The Ratio IC50 in data set [5] worked out at 9. Further, the IC50 is 1.02 µM in data set [1] and over 10 µM in data set [2].

Turning to `c1ccc(CN2CCC(Cn3cc(CSc4nc5ccccc5[nH]4)nn3)CC2)cc1`, the results for the IC50 in [1] and in data set [2] were 0.065 µM and 7.33 µM, respectively.

In the case of `c1ccc(CN2CCC(Cn3cc(CNc4ncnc5ccccc45)nn3)CC2)cc1`, the IC50 in [1] came to 2.95 µM; in [2] it was 4.22 µM.
